Source: ChEMBL document CHEMBL4028848, “Discovery of N-{4-[5-(4-Fluorophenyl)-3-methyl-2-methylsulfanyl-3H-imidazol-4-yl]-pyridin-2-yl}-acetamide (CBS-3595), a Dual p38α MAPK/PDE-4 Inhibitor with Activity against TNFα-Related Diseases” (J Med Chem, 2017)
pIC50: −log10 of the molar value. Blank lines part the entries; values can stand above or below the compound they belong to. Active and inactive are the calls of the source. The calls are words filed in the database; no cut-off is given here.

Legend:
[1] = target: Casein kinase I isoform delta (Homo sapiens) (UniProt P48730); assay: Inhibition of CK1delta (unknown origin) at 3 uM relative to control
Canis familiaris [2] = assay: AUC (0 to t) in Beagle dog assessed as 4-(4-(4-fluorophenyl)-1-methyl-2-(methylsulfinyl)-1H-imidazol-5-yl)pyridin-2-amine level at 40 mg/kg, po by LC-MS/MS analysis; assay type: ADME, organism-based, Canis lupus familiaris; details: in vivo
Outline: (§1)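 Toxicokinetics from a maximum-tolerated-dose study in four Beagle dogs given 40 mg/kg orally. Plasma levels of both parent and its predominant metabolite were monitored.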

Canis familiaris [3] = assay: Cmax in Beagle dog assessed as 4-(4-(4-fluorophenyl)-1-methyl-2-(methylsulfinyl)-1H-imidazol-5-yl)pyridin-2-amine level at 40 mg/kg, po by LC-MS/MS analysis; assay type: ADME, organism-based, Canis lupus familiaris; design: dose 40 mg/kg, route oral; details: in vivo; outline: as §1
[4] = target: Mitogen-activated protein kinase 1 (Homo sapiens) (UniProt P28482); assay: Inhibition of MAPK2 (unknown origin) at 10 uM
[5] = Cmax in female Sprague-Dawley rat at 30 mg/kg, po by LC-MS/MS analysis; assay type: ADME, organism-based; design: dose 30 mg/kg, route oral; details: in vivo
[6] = target: T1, Mitogen-activated protein kinase 14 (Homo sapiens, UniProt Q16539); assay: Inhibition of MKK6-mediated p38alpha MAPK (unknown origin) phosphorylation up to 10 uM
Cynomolgus monkey [7] = assay: In vivo inhibition of P38 MAPKalpha in po dosed cynomolgus monkey assessed as decrease in TNFalpha level in LPS-stimulated whole blood pretreated for 4 weeks followed by ex vivo LPS addition measured on day 27; assay type: functional, organism-based; details: Macaca fascicularis
[8] = Tmax in mongrel dog at 30 mg/kg, po by LC-MS/MS analysis; assay type: ADME, organism-based, Canis lupus familiaris; details: in vivo
Homo sapiens [9] = species: Homo sapiens; assay: Inhibition of PDE4 in LPS-stimulated human whole blood assessed as decrease in leukotriene B4 level in plasma
Saccharomyces cerevisiae = assay: Inhibition of yeast CK1 at 10 uM relative to control
Homo sapiens [10] = assay: Toxicity in human assessed as effect on heart rate at 50 mg, po administered as single dose; assay type: organism-based; details: in vivo
Rattus norvegicus [11] = assay: Antiarthritic activity in Lewis rat assessed as collagen oligomeric matrix protein level in serum at 25 mg/kg, po bid administered for 10 days (Rbv = 0.17 +/- 0.02 U/l); assay type: functional
Outline: (§2)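 Collagen-induced arthritis in male Lewis rats (5–6 per group). Groups received vehicle, dexamethasone 1 mg/kg, test item 50 mg/kg once daily, or 25 mg/kg twice daily for 10 days. Body weight, arthritic score and paw volume were monitored, and serum COMP was measured at the end.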

[12] = target: CDK3/Cyclin E (Homo sapiens) (UniProt P24864+Q00526); assay: Inhibition of CDK3/cyclinE (unknown origin) at 10 uM relative to control; assay type: protein-complex assay
[13] = target: Ephrin type-B receptor 2 (Homo sapiens) (UniProt P29323); assay: Inhibition of EphB2 (unknown origin) at 10 uM relative to control
Liver = assay: Drug metabolism in rat liver microsomes assessed as N-(4-(4-(4-fluorophenyl)-1-methyl-2-(methylsulfinyl)-1H-imidazol-5-yl)pyridin-2-yl)acetamide formation at 10 to 100 uM; assay type: ADME, microsome
Outline: (§3)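 Test compound incubated at 10, 30 and 100 μM with liver microsomes from rat, Cynomolgus monkey or human, and metabolites monitored.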

Cynomolgus monkey [14] = assay: Toxicity in cynomolgus monkey assessed as effect on mean blood preasure at 6 to 20 mg/kg, po; assay type: organism-based, Macaca fascicularis; details: in vivo
Cynomolgus monkey [15] = assay: Toxicity in cynomolgus monkey assessed as induction of trchycardia at 6 to 20 mg/kg, po measured after 0.5 to 6 hrs post dose; assay type: organism-based, Macaca fascicularis; details: in vivo
[16] = Half life in Beagle dog at 40 mg/kg, po by LC-MS/MS analysis; assay type: ADME, organism-based, Canis lupus familiaris; details: in vivo
Outline: (§4)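 Oral single-dose PK; plasma concentrations of parent and metabolite measured. Dogs: blood sampled 0.25 to 24 h after dosing. Humans: healthy subjects, placebo-controlled single-blind randomized consecutive dosing, plasma sampled predose and 0.25–36 h post dose. 10 mg also given fasting and fed in crossover. Parameters derived from individual concentration–time profiles.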

[17] = Cmax in mongrel dog at 30 mg/kg, po by LC-MS/MS analysis; assay type: ADME, organism-based, Canis lupus familiaris; design: dose 30 mg/kg, route oral; details: in vivo; outline: as §4
Rattus norvegicus [18] = assay: Antiarthritic activity in Lewis rat assessed as change in paw volume at 25 mg/kg, po bid administered for 10 days; assay type: functional, organism-based; outline: as §2
[19] = AUC (0 to infinity) in female Sprague-Dawley rat at 30 mg/kg, po by LC-MS/MS analysis; assay type: ADME, organism-based; design: dose 30 mg/kg, time infinity, route oral; details: in vivo
Outline: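 Rats of each sex received a single oral dose of 30 mg/kg. Plasma concentration–time profiles of parent were determined separately for females and males.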

Lymphocyte = assay: Clastogenicity in human lymphocytes in absence of S9 fraction by microneucleus test; assay type: toxicity, cell-based
Outline: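 Cytogenetic clastogenicity assay in cultured human lymphocytes, run with and without S9 mix.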

Mus musculus = assay: In vivo inhibition of P38 MAPKalpha in BALB/c mouse assessed as decrease in LPS/GalN-stimulated TNFalpha level in plasma at 3 mg/kg, po administered via gavage pretreated for 1 hr followed by LPS/GalN addition measured after 1.5 hrs relative to control; assay type: functional
Outline: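 Male BALB/c mice, n = 6/group, given 3, 10 or 30 mg/kg orally by gavage 1 h before i.p. D-GalN (500 mg/kg) plus LPS (1.5 μg/kg). Blood was taken by cardiac puncture and plasma TNFα measured against a vehicle-only control.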

[20] = Toxicity in cynomolgus monkey for 28 days; design: species or system Macaca fascicularis; details: in vivo
Outline: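 Cynomolgus monkeys, 32 in total, 3–5 per group. Dosed for 28 days with vehicle or 6, 12 or 20 mg/kg; the high dose was raised to 25 mg/kg/day after 1 week. Two males and two females from the control and high-dose groups were followed through a further 2-week treatment-free period. Deaths and clinical signs recorded.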

Rattus norvegicus [21] = assay: Toxicity in rat assessed as effect on respiratory rate by measuring increase in peak expiratory flow 300 mg/kg, po administered as single dose; assay type: organism-based; details: in vivo
[22] = Drug metabolism in cynomolgus monkey liver microsomes assessed as 4-(4-(4-fluorophenyl)-1-methyl-2-(methylsulfonyl)-1H-imidazol-5-yl)pyridin-2-amine formation at 10 to 100 uM; assay type: ADME, Macaca fascicularis, microsome; outline: as §3
Escherichia coli = assay: Genotoxicity in Escherichia coli in presence of S9 fraction by Ames test; assay type: toxicity
Outline: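 Bacterial reverse mutation (Ames) test in S. typhimurium and E. coli strains, run with and without S9 mix.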

Rattus norvegicus [23] = assay: Toxicity in Sprague-Dawley rat assessed as increase in piloerection at 150 mg/kg, po administered via gavage for daily 28 days followed by 2 weeks off without dosing; assay type: organism-based; details: in vivo
[24] = target: T1, Mitogen-activated protein kinase 14; assay: Inhibition of p38alpha MAPK (unknown origin) by beta-galactosidase enzyme complementation assay
[25] = Toxicity in Sprague-Dawley rat administered via oral gavage measured for 14 days; details: in vivo
Serum = assay: Drug uptake in male Lewis rat serum at 10 mg/kg, po by LC-MS/MS analysis; assay type: ADME, organism-based; details: in vivo
Outline: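 Male Lewis rats were dosed orally at 10 mg/kg 1 h before an i.v. LPS challenge of 0.1 mg/kg. Serum drug concentration was measured 1.5 h after LPS.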

Homo sapiens [26] = species: Homo sapiens; assay: Inhibition of cyclinH/MAT1 (unknown origin) at 10 uM relative to control
Homo sapiens [27] = species: Homo sapiens; assay: Inhibition of p70S6K (unknown origin) at 10 uM relative to control
[28] = Cmax in male Sprague-Dawley rat at 30 mg/kg, po by LC-MS/MS analysis; assay type: ADME, organism-based; design: dose 30 mg/kg, route oral; details: in vivo

T1 sequence (Q16539 whole entry): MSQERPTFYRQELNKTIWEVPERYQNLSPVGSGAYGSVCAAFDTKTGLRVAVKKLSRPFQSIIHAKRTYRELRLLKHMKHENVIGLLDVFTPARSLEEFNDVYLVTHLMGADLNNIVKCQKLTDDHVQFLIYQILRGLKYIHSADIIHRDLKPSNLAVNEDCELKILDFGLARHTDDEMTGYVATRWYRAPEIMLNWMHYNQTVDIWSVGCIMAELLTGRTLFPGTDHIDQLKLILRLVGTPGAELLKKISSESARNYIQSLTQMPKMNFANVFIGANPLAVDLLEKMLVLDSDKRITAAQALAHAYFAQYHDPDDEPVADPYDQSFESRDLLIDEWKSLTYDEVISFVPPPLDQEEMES
Chain of Ephrin type-B receptor 2 (Homo sapiens) (P29323 whole entry): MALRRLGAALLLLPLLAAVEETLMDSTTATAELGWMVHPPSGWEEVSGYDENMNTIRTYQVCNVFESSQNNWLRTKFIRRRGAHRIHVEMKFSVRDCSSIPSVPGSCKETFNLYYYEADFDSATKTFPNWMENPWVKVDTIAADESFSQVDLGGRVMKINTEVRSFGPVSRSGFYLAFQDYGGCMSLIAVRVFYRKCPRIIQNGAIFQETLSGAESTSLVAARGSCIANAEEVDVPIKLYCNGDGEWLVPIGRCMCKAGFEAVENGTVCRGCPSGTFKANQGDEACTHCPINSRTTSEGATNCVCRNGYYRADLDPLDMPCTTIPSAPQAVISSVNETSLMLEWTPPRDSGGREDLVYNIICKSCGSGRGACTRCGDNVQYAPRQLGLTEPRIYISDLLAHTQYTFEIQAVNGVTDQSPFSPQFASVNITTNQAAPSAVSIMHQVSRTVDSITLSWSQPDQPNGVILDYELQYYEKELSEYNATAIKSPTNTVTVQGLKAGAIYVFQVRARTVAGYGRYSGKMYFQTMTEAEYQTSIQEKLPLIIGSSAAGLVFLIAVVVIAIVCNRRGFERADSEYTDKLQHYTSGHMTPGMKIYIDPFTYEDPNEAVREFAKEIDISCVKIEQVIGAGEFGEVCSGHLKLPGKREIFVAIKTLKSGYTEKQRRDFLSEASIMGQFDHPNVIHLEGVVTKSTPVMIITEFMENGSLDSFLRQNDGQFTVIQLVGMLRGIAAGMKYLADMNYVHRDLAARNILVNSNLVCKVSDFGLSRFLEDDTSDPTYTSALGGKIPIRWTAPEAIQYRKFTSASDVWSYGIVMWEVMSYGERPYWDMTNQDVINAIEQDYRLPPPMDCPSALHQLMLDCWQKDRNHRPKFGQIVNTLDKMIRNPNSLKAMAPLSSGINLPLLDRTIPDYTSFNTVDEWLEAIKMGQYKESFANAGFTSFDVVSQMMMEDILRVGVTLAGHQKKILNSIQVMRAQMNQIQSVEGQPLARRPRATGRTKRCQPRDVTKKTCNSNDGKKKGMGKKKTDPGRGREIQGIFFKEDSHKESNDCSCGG
Chain of CDK3/Cyclin E (Homo sapiens) (P24864 whole entry, looked up): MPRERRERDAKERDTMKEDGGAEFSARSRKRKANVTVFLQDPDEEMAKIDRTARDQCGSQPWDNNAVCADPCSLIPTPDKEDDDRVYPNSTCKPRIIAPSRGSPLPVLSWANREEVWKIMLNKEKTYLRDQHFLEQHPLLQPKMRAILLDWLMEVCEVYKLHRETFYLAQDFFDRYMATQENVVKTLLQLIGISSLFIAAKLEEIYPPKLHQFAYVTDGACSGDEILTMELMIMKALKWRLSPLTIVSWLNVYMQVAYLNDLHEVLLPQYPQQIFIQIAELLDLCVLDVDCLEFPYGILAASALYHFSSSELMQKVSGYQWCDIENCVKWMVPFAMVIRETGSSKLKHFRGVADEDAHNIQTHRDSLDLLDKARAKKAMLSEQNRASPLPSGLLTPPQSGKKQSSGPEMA
Chain of CDK3/Cyclin E (Homo sapiens) (Q00526 whole entry, looked up): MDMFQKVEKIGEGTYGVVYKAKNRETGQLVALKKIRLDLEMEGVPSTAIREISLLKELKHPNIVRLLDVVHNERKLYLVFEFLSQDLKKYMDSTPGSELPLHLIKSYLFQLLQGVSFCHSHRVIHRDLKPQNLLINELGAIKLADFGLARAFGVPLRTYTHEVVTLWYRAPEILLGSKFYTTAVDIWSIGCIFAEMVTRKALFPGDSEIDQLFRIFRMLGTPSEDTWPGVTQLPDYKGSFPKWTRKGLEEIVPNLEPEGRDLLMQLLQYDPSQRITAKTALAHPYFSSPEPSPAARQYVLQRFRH
Chain of Casein kinase I isoform delta (Homo sapiens) (P48730 whole entry, looked up, canonical isoform): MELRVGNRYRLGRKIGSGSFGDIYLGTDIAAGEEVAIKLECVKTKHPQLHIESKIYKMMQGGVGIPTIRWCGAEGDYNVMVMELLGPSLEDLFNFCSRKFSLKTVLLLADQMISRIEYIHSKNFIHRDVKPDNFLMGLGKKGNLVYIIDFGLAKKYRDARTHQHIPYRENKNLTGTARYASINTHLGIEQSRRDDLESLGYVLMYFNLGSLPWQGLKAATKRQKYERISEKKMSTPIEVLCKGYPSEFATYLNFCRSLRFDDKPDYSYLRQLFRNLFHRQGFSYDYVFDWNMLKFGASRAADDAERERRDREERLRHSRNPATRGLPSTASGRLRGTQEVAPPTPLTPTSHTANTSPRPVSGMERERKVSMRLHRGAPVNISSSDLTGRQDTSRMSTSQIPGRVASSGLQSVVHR
Chain of Mitogen-activated protein kinase 1 (Homo sapiens) (P28482 whole entry): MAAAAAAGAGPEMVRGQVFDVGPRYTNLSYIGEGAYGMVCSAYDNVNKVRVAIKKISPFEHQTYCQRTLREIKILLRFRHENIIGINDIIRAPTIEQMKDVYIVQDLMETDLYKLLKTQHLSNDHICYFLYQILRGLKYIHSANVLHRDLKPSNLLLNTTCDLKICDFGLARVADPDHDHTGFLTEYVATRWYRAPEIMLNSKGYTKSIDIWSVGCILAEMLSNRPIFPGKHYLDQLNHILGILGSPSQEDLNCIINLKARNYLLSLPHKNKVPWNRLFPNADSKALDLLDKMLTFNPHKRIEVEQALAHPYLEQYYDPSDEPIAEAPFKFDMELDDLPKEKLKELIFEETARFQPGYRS

- inhibition [1]: 88%
- AUCt (Canis familiaris [2]): 86.5 µM·h
- Cmax (Canis familiaris [3]): 5.1 µM
- inhibition [4]: inactive
SMILES: Cn1c([S+](C)[O-])nc(-c2ccc(F)cc2)c1-c1ccnc(N)c1 (stereo not given)

SMILES: CC(=O)Nc1cc(-c2c(-c3ccc(F)cc3)nc([S+](C)[O-])n2C)ccn1 (stereo not given)
- Cmax [5]: 4.8 µM
- inhibition [6]: inactive
- inhibition (Cynomolgus monkey [7]): Dose-dependent effect
- Tmax [8]: 2 h
- inhibition (Homo sapiens [9]): Dose-dependent effect
- inhibition (Saccharomyces cerevisiae): 97%
- Activity (Homo sapiens [10]): Non-Toxic
- Activity (Rattus norvegicus [11]): 0.08 U/L
- inhibition [12]: 55%
- inhibition [13]: 60%
- Drug metabolism (Liver): Metabolite_Detected
- Activity (Cynomolgus monkey [14]): Non-Toxic
- Activity (Cynomolgus monkey [15]): Toxic
- half-life [16]: 7.8 h
- Cmax [17]: 14.3 µM
- Activity (Rattus norvegicus [18]): inactive
- AUC(0-inf) [19]: 40.9 µM·h
- Activity (Lymphocyte): Non-Toxic
- inhibition in vivo at 3 mg/kg (Mus musculus): 82%
- MTD at 672 h [20]: 20 mg/kg
- NOAEL at 672 h [20]: > 25 mg/kg
- Activity (Rattus norvegicus [21]): Toxic
- Drug metabolism [22]: Metabolite_Detected
- Activity (Escherichia coli): Non-Toxic
- Activity (Rattus norvegicus [23]): Toxic
- pIC50 [24]: 6.30
- MTD at 336 h [25]: 150 mg/kg
- Drug uptake (Serum): 689 ng/mL
- inhibition (Homo sapiens [26]): 54%
- inhibition (Homo sapiens [27]): 32%
- Cmax [28]: 3.4 µM
